Screening results (PubChem BioAssay)
MrgX1 agonist – agonists of human MrgX1 receptor, primary screen, HEK293 cells, Fluo-4 calcium flux; Fluo-4 calcium fluorescence, agonist mode; hits give high values; B-score at 10 µM; Mas-related G-protein coupled receptor member X1 (Homo sapiens), Q96LB2; 0.44% of 310,000 active; AID 588627, 2011;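 active = calcium response B-score plate-corrected fluorescence ratio at least 3 library SD, with starting fluorescence B-score inside 5 SD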
Target sequence (Q96LB2 whole entry, looked up): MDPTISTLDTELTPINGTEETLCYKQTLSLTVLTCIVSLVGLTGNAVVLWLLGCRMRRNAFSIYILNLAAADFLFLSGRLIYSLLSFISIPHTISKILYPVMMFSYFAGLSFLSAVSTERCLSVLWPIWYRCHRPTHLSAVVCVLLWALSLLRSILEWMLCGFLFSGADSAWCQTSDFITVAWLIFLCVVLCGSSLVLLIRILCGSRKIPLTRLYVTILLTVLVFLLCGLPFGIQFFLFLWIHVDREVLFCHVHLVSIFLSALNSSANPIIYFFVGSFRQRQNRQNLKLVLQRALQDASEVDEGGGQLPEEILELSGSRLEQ
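Test system: HEK293 cells stably expressing human MrgX1 receptor; Input: fifteen thousand cells per well; Dosing: compound delivered in addition one of three; Schedule: overnight seeding, then 1 h dark dye loading; Technique: Fluo-4 NW calcium fluorescence; Measure: B-scored fluorescence response ratio; Controls: positive and negative controls per plate.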
MrgX1 antagonist – antagonists of human MrgX1 receptor, primary screen, HEK293 cells, Fluo-4 calcium flux | Mas-related G-protein coupled receptor member X1 (Homo sapiens), Q96LB2 | BAM8-22 antagonism; hits give low values | B-score at 10 µM | 1.3% of 310,000 active | AID 588676, 2011;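 active = calcium-response B-score plate-corrected more than 3 library SD below zero, starting fluorescence within 5 deviations, no agonist response on first addition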;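 note: peak minus trough fluorescence over baseline after final BAM8-22 challenge near maximal dose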
RGS4 inh – RGS4 inhibitors, primary screen, cell-based, HEK293 M3R inducible RGS4, calcium flux | Regulator of G-protein signaling 4 (Homo sapiens), P49798 | 0.45% of 310,000 active | Fluo-4 calcium flux; hits give high values; triggered by carbachol at its EC20 | B-score at 10 µM;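 active = B-score, a plate-corrected calcium signal, over three deviations above library mean, with baseline fluorescence within five deviations of library mean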;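 note: RGS4 expression induced by doxycycline in cells with stable M3 receptor; B-score is computed from the integrated fluorescence ratio over baseline after carbachol; higher B-score means a larger calcium signal and so more RGS4 inhibition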
Target sequence (P49798 whole entry, looked up): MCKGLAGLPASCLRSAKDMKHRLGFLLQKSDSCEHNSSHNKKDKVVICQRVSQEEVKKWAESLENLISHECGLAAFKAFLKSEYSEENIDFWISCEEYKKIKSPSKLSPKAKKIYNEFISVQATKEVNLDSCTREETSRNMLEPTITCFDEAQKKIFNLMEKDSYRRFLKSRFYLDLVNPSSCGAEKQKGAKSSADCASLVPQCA
RGS4 act – RGS4 potentiators or activators, primary screen, cell-based, HEK293 M3R inducible RGS4, calcium flux | carbachol calcium flux Fluo4; hits give low values | B-score at 10 µM | 0.92% of 310,000 active;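 active = B-score of the integrated calcium signal more than 4 SD below the library mean, with starting fluorescence not abnormally high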;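 note: negative B-score means reduced calcium response which marks RGS4 activation or potentiation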
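Test system: HEK293 cells with stable M3R and inducible RGS4; also added: carbachol at ECmax as muscarinic agonist stimulus; schedule: dye loading 30 min 37 °C, buffer rest 30 min RT; technique: kinetic calcium fluorescence imaging with Fluo4-AM dye, 2 µM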
MrgX1 allo act – positive allosteric modulators of MrgX1, primary screen, HEK293 cells, Fluo-4 calcium flux. Mas-related G-protein coupled receptor member X1 (Homo sapiens), Q96LB2. FDSS; hits give high values. B-score at 10 µM. 0.63% of 310,000 active. AID 588675, 2011;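 active = plate-corrected calcium response at least 3 library SD above typical, normal starting fluorescence, not activating the receptor alone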;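 note: compound read alongside a low EC10 to EC30 dose of BAM8-22 agonist; peak minus trough fluorescence over baseline measured at the second addition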
RGS4 act valid – reduced carbachol calcium response, RGS4-induced M3R cells, confirmation, RGS4 activator project, cell-based, HEK293 M3R/RGS4 inducible, calcium flux, duplicate. shares compounds with RGS4 act. carbachol calcium flux Fluo4. inhibition, % at 10 µM. 89% of 1,100 active. AID 602282, 2012;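 active = inhibition above 3 SD of the buffer control wells, cut at about 41% in these data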;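 note: signal is the integrated peak-minus-minimum Fluo4 fluorescence over baseline ratio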
RGS4 act ctr – counter-screen for RGS4 activators: effect in non-induced cells; shares compounds with RGS4 act; 82% of 1,100 active; AID 602283; inhibition, % at 10 µM; HEK293 M3R non-induced RGS4, Fluo4 calcium flux; after carbachol challenge at its EC90;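 active = inhibition exceeding 3 SD of buffer-only control wells, cut at about 26% in these data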;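 note: percent drop in integrated peak-minus-baseline over baseline Fluo4 ratio after carbachol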
The depositor's hits bear a star; i = inactive; . = not tested or not shown. Hits are enriched below; roughly 3.5% of the tested compounds scored in any of these assays.

SMILES | MrgX1 agonist | MrgX1 antagonist | RGS4 inh | RGS4 act | MrgX1 allo act | RGS4 act valid | RGS4 act ctr
COc1ccc(-c2cc(C(=O)N3CCN(c4cccc(C)c4C)CC3)c3ccccc3n2)cc1OC | i | i | i | -8.5* | i | 52* | 0
O=C1/C(=C/c2ccco2)Cc2ccccc21 | i | i | i | i | i | . | .
CCc1ccc(CN2CCCC(CNC(=O)c3cccc(OC)c3OC)C2)cc1 (stereo not given) | i | i | i | i | i | . | .
COCCNC(=S)Nc1ccc2nc(N3CCOCC3)cc(C)c2c1 | i | i | i | -11* | i | 0 | 0
CCOC(=O)C1=C(Cc2ccc(Cl)cc2)C(=O)c2ccccc2C1=O | i | -4.5* | i | -9.3* | i | 86* | 30*
CN1CCN(CC(O)(c2ccc(Cl)cc2)c2ccc(Cl)cc2)CC1 | i | i | i | -10* | i | 92* | 65*
C=CCOC(=O)C1=C(C)NC(SCC)=C(C#N)C1c1ccc(Cl)cc1 (stereo not given) | i | i | i | -7.6* | i | 93* | 84*
Cc1ccccc1C(=O)Nc1nnc(SC(C)C)s1 | i | i | i | i | i | . | .
C(=N\c1nc2ccccc2n1Cc1ccccc1)/c1cccs1 | i | i | i | -9.8* | i | 76* | 41*
O=C(Nc1cccnc1)c1cc(-c2ccc(Br)cc2)nc2ccccc12 | i | i | i | -13* | i | 92* | 76*
COc1ccc(OCC(=O)N/N=C/c2ccc(OC)c(OC)c2C(=O)O)cc1 | i | i | i | i | i | . | .
Nc1cccn2c(-c3ccc(Cl)cc3)cnc12 | i | i | i | i | i | . | .
COc1nc(N(C)S(=O)(=O)c2ccc(C)cc2)nc(C)c1Br | i | i | i | i | i | . | .
CCOC(=O)c1c(C)[nH]c(C)c1S(=O)(=O)NCC1CCN(Cc2ccccc2OC)CC1 | i | i | i | i | i | . | .
COc1cccc(NC(=O)CCNC(=O)C2CCN(S(=O)(=O)c3ccc(F)cc3)CC2)c1 | i | i | i | i | i | . | .
COc1cccc(CNC(=O)CCC2CCCN(c3cc(C)nc(N(C)C)n3)C2)c1 (stereo not given) | i | i | i | -11* | i | 90* | 72*
Cc1ccc(NC(=S)NC2CCSc3ccccc32)cc1C (stereo not given) | i | i | i | -8.8* | i | 92* | 93*
CC(C)c1nc(N2CCN(C(=O)c3ccco3)CC2)c(C#N)c2c1COC(C)(C)C2 | i | i | i | -11* | i | 82* | 42*
CCOC(=O)C1=C(CS(=O)(=O)c2ccccc2)NC(=O)NC1c1ccc(OC)c(OC)c1 (stereo not given) | i | i | i | i | i | . | .
CN(C)CCNC(C(=O)Nc1cc(Cl)cc(Cl)c1)c1ccccc1 (stereo not given) | i | i | i | -9.7* | i | 91* | 49*
CCOc1ccc(N(CC(=O)NC(C)C)C(=O)CCC(=O)Nc2ccccn2)cc1 | i | i | i | i | i | . | .
O=[N+]([O-])c1cc([N+](=O)[O-])c(Oc2c(Cl)cccc2Cl)cc1NN1CCCCC1 | i | i | i | i | i | . | .
OC(C#CCN1CCCC1)(c1ccccc1)c1cccnc1 (stereo not given) | i | i | i | -8.2* | i | 92* | 86*
CCOc1ccc(Br)cc1C1C(C(=O)OC)=C(N)Oc2cc(N(C)C)ccc21 (stereo not given) | i | i | i | -9.2* | i | 92* | 69*
Cc1ccc(S(=O)(=O)N2CCCCC2)cc1NC(=O)CNCc1ccco1 | i | i | i | i | i | . | .
SMILES | MrgX1 agonist | MrgX1 antagonist | RGS4 inh | RGS4 act | MrgX1 allo act | RGS4 act valid | RGS4 act ctr
CCOC(=O)c1cc2c(ccn2C)n1Cc1cc(C)ccc1C | i | i | i | -8* | i | 85* | 30*
CCc1ccc(/C(C)=N/NC(=O)c2c[nH]c3ccccc23)s1 | i | i | i | i | i | . | .
c1ccc(CNc2nc(-c3cccnc3)nc3ccccc23)cc1 | i | i | i | -8.4* | i | 84* | 37*
Cc1ccc(-c2nc3ccccn3c2NCc2ccc3c(c2)OCO3)cc1 | i | i | i | -9.5* | i | 89* | 71*
O=[N+]([O-])c1ccc(Cl)cc1CNc1ccc(F)c(F)c1 | i | i | i | i | i | . | .
Cc1cc(C(=O)CN2C(=O)C(=O)N(Cc3ccccc3)C2=O)c(C)n1-c1ccc2c(c1)OCCO2 | i | i | i | i | i | . | .
Cc1cc(OCC(=O)N2CCC(C(=O)O)CC2)c2c(C)cc(=O)oc2c1 | i | i | i | i | i | . | .
CCOC(=O)c1sc2nc(C)nc(NCc3ccc(Cl)cc3)c2c1C | i | i | i | -7.8* | i | 90* | 42*
S=c1[nH]nc(-c2n[nH]c3c2CCC3)n1/N=C/C=C/c1ccco1 | i | i | i | -9.1* | i | 89* | 58*
O=C(COC(=O)C1CC1)Nc1nc(-c2ccc(F)c(F)c2)cs1 | i | i | i | i | i | . | .
C=CCOc1ccc(/C=C/C(=O)OCC(=O)NCc2cccs2)cc1 | i | i | i | i | i | . | .
CN(C)c1ccc(C(=O)N2CCCC2)cc1 | i | i | i | i | i | . | .
COC(=O)c1ccc(CN2CCN(C3CCCC3)C(CCO)C2)cc1 (stereo not given) | i | i | i | -9.3* | i | 92* | 67*
Cc1cccc2cc3c(N)c(C#N)sc3nc12 | i | i | i | i | i | . | .
CC(=O)NCC1CCCN(C(=O)c2ccc(OC3CCN(Cc4ccccn4)CC3)cc2)C1 (stereo not given) | i | i | i | i | i | . | .
O=C1C2CSCN2C(=O)CN1CCCN1CCN(C(c2ccccc2)c2ccccc2)CC1 (stereo not given) | i | i | i | -8* | i | 84* | 34*
CCN1C(=O)[C@H]2[C@@H](c3ccc(C)cc3)N3C(=O)N(c4cccc(F)c4)C(=O)[C@@]3(C)[C@H]2C1=O | i | i | i | i | i | . | .
